According to ChEMBL document CHEMBL1132588, “Synthesis, CoMFA analysis, and receptor docking of 3,5-diacyl-2, 4-dialkylpyridine derivatives as selective A3 adenosine receptor antagonists” (J Med Chem, 1999):

Tests used:
[1] = biological target: T1, Adenosine receptor A3 (Homo sapiens) (UniProt P0DMS8); assay: (§1) Displacement of specific [125 I]AB-MECA binding at human Adenosine A3 receptor expressed in HEK cells; assay type: cell-based; conditions: HEK293
T1 sequence (whole entry): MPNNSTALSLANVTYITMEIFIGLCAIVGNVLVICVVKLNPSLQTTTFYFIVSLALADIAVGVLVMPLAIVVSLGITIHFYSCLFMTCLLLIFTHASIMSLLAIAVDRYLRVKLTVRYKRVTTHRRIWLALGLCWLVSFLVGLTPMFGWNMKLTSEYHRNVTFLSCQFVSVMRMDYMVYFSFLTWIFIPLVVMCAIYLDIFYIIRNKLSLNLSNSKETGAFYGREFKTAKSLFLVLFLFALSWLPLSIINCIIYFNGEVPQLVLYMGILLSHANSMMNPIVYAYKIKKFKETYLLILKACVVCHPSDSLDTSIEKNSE

Adenosine receptor A1 = biological target: T2, Adenosine receptor A1 (Rattus norvegicus, UniProt P25099); assay: (§2) Displacement of specific [3H]-CGS- 21680R-PIA binding to Adenosine A1 receptor in rat brain membranes.; assay type: cell membranes; conditions: in the assay text read “[3H]R-PIA” for “[3H]-CGS- 21680R-PIA”
T2 sequence (P25099 whole entry): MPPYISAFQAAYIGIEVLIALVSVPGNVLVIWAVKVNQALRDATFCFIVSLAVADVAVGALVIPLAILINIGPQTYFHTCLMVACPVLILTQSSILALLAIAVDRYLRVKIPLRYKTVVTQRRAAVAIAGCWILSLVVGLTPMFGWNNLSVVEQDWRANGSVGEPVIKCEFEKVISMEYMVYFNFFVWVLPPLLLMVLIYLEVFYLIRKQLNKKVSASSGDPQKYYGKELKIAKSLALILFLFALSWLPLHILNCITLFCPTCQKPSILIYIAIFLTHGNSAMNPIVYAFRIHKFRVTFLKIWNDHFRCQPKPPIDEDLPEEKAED
How it was run: (§3)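 A1 binding used [3H]R-PIA on rat cerebral cortex membranes. Adenosine deaminase (3 units/mL) was included in membrane preparation, in a 30 min preincubation at 30 °C, and throughout radioligand incubation. Competitors were DMSO stocks diluted in buffer, with DMSO never above 2%.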

Adenosine receptor A2a = Adenosine receptor A2a (Rattus norvegicus, UniProt P30543); assay: Inhibition of [3H]-CGS- 21680 binding to Adenosine A2A receptor in rat striatal membranes.; assay type: cell membranes, Membrane
Adenosine receptor A2a, sequence (P30543 whole entry): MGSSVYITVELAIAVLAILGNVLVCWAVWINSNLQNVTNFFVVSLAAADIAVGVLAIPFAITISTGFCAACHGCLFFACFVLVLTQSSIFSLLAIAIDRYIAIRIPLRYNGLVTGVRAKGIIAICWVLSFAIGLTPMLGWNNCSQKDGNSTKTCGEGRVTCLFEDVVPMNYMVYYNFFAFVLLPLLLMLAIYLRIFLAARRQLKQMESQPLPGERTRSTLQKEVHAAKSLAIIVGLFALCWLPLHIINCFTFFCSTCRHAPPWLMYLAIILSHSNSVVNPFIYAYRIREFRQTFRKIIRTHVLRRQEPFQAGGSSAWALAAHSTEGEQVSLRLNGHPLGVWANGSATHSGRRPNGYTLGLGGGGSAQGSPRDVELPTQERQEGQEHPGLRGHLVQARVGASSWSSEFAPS

Rattus norvegicus [2] = species on record: Rattus norvegicus; assay: Ratio of binding affinities for rat A1 receptor against human A3 receptor, [Ki(rA1) / Ki (hA3)].
How it was run: (§4)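 Ratio of Ki values from binding assays. For A3, [125I]AB-MECA (final 0.3 nM) bound membranes of HEK-293 cells expressing human A3 (clone HS-21a) or CHO cells expressing rat A3, in Tris/Mg2+/EDTA buffer at pH 8.0. For rat A1, [3H]R-PIA bound cerebral cortex membranes, with adenosine deaminase (3 units/mL) present, including a 30 min preincubation at 30 °C.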

Adenosine receptor A3 [3] = biological target: T3, Adenosine receptor A3 (Homo sapiens, UniProt P0DMS8); assay: as §1; assay type: cell-based, HEK293
T3 sequence (P0DMS8 whole entry): T1 sequence (whole entry)
How it was run: (§5)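 Membranes from HEK-293 cells stably expressing human A3 receptor (clone HS-21a), or from CHO cells stably expressing rat A3 receptor (rat: n = 3-5), in 50 mM Tris, 10 mM Mg2+, 1 mM EDTA, pH 8.0. Membranes at 0.3 mg protein/mL with [125I]AB-MECA at 0.3 nM final. Nonspecific binding defined with R-PIA. Competitors were dissolved in DMSO (≤2% final) and tested at ≥5 concentrations spanning 3 log units. Bound ligand was separated by GF/B filtration with three buffer rinses; Ki was derived.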

Rattus norvegicus [4] = species on record: Rattus norvegicus; assay: Ratio of the binding affinities against rat A3 receptor / human A3 receptor, Ki(rA1) / Ki (hA3).; how it was run: as §4
Rattus norvegicus [5] = species on record: Rattus norvegicus; assay: Ratio of the binding affinities against rat A3 receptor / rat A3 receptor, Ki(rA1) / Ki (rA3).; how it was run: as §4
Adenosine receptor A3 [6] = biological target: T4, Adenosine receptor A3 (Rattus norvegicus, UniProt P28647); assay: Displacement of specific [125I]AB-MECA binding at rat Adenosine A3 receptor stably expressed in CHO cells; assay type: cell-based
T4 sequence (P28647 whole entry): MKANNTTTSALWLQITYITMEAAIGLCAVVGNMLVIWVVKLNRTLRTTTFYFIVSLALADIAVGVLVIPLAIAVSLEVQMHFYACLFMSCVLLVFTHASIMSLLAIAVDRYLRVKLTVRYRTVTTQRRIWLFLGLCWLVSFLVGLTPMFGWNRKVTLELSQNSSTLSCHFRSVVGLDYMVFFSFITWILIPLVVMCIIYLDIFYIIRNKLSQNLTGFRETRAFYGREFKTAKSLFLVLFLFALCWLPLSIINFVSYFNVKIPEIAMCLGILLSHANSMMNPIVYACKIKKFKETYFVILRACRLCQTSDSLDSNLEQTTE

[7] = biological target: Adenosine receptor A2a (Rattus norvegicus) (UniProt P30543); assay: (§6) Displacement of specific [3H]-CGS- 21680 binding to Adenosine A2A receptor in rat striatal membranes; assay type: cell membranes; design: concentration or dose not given beside the values; conditions: Membrane, concentration not given here
Adenosine receptor A2a (Rattus norvegicus), sequence (P30543 whole entry): as the sequence (P30543 whole entry) above
How it was run: (§7)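 Rat striatal membranes labelled with [3H]CGS 21680 for A2A binding. Adenosine deaminase (3 units/mL) was present during membrane preparation, during a 30 min preincubation at 30 °C, and during radioligand incubation. Competitors were dissolved in DMSO and diluted in buffer (DMSO ≤2%).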

[8] = biological target: T5, Adenosine receptor A1 (Rattus norvegicus) (UniProt P25099); assay: as §2; assay type: cell membranes; conditions: concentration not given here; how it was run: as §3
T5 sequence (whole entry): T2 sequence (P25099 whole entry)

[9] = biological target: T1, Adenosine receptor A3 (Homo sapiens); assay: as §1; assay type: cell-based; conditions: HEK293; concentration not given here; how it was run: as §5
[10] = biological target: Adenosine receptor A2a (Rattus norvegicus) (UniProt P30543); assay: as §6; assay type: cell membranes; conditions: Membrane; how it was run: as §7

pKi [1]	Ki (Adenosine receptor A1) [µM]	Ratio (Rattus norvegicus [2])	Ki (Adenosine receptor A3 [3]) [µM]	Structure (SMILES)	also measured
6.71				CCCc1c(C(=O)SCC)c(C)nc(-c2ccccc2)c1C(=O)OCC	
	25.1			CCCc1c2c(nc(-c3ccccc3)c1C(=O)OCC)CCSC2=O	Ki (Adenosine receptor A2a): 43.6 µM
8.01	6.05	630	0.00967	CCCc1c(C(=O)SCC)c(CC)nc(-c2ccccc2)c1C(=O)OCCCF	Ratio (Rattus norvegicus [4]): 53; Ki (Adenosine receptor A2a): 9.67 µM; Ratio (Rattus norvegicus [5]): 12; Ki (Adenosine receptor A3 [6]): 0.512 µM
5.47				CCOC(=O)c1c(C2CCCC2)nc(CC)c(C(=O)SCC)c1CC	
7.51	41	1300	0.0311	CCCOC(=O)c1c(-c2ccc(F)cc2)nc(CC)c(C(=O)SCC)c1CCC	inhibition [7]: 50%
6.11				CCOC(=O)c1c(C)nc(-c2ccccc2)c(C(=O)OCC)c1C(OC)OC	
5.59		> 50		CCCOC(=O)c1c(CCC)c(C(=O)SCC)c(CC)[n+](C)c1-c1ccccc1	Ratio (Rattus norvegicus [4]): 2.1; inhibition [8]: < 10%; inhibition [7]: < 10%; Ratio (Rattus norvegicus [5]): > 23; Ki (Adenosine receptor A3 [6]): 4.26 µM
	5.94			CCCOC(=O)c1c(-c2ccccc2)nc(CCO)c(C(=O)SCC)c1CCC	inhibition [9]: 16%; Ki (Adenosine receptor A2a): 29.1 µM
7.74	8.29	460	0.0181	CCCOC(=O)c1c(-c2ccccc2)nc(CC)c(C(=O)SCC(F)(F)F)c1CCC	Ratio (Rattus norvegicus [4]): 27; Ki (Adenosine receptor A2a): 6.14 µM; Ratio (Rattus norvegicus [5]): 17; Ki (Adenosine receptor A3 [6]): 0.495 µM
7.22	8.09	140	0.0599	CCCOC(=O)c1c(-c2ccccc2)nc(CC)c(C(=O)SCC)c1CCCF	Ratio (Rattus norvegicus [4]): 15; Ki (Adenosine receptor A2a): 27.4 µM; Ratio (Rattus norvegicus [5]): 9; Ki (Adenosine receptor A3 [6]): 0.9 µM
	11.2			CCCOC(=O)c1c(-c2ccccc2)nc(CC)c2c1CCOC2=O	inhibition [9]: < 10%; inhibition [7]: 20%
7.6	16.5		0.248	CCCOC(=O)c1c(-c2ccccc2)nc(CC)c2c1CCSC2=O	Ki (Adenosine receptor A2a): 67.1 µM; Ki (Adenosine receptor A3 [6]): 2.58 µM
7.87				CCOC(=O)c1c(-c2cccc(Cl)c2)nc(CC)c(C(=O)SCC)c1CC	
7.67	0.041	> 3000		CCOC(=O)c1c(-c2ccccc2)nc(CC)c(C(=O)SCC)c1CC	Ratio (Rattus norvegicus [4]): 21; Ratio (Rattus norvegicus [5]): > 100
			0.517	CCCOC(=O)c1c(-c2ccccc2)nc(CC)c(C(=O)SCCOC2CCCCO2)c1CCC (stereo unspecified)	inhibition [8]: 18%; inhibition [7]: < 10%
6.75				CCOC(=O)c1c(C)nc(-c2ccccc2)c(C(=O)OCC)c1CC	
7.29	10.8	210	0.0511	CCCOC(=O)c1c(-c2ccccc2)nc(CC)c(C(=O)SCCO)c1CCC	Ki (Adenosine receptor A2a): 5.59 µM
7.48				CCCc1nc(-c2ccccc2)c(C(=O)OCC)c(CC)c1C(=O)SCC	
5.41				CCOC(=O)c1c(C)nc(C2CCCC2)c(C(=O)OCc2ccccc2)c1C#Cc1ccccc1	
6.78				CCOC(=O)c1c(-c2ccccc2)nc(C)c(C(=O)SCCOC)c1CC	
6.67				CCCOC(=O)c1c(C)nc(-c2ccccc2)c(C(=O)OCC)c1C	
7.54	8.2	280	0.0289	CCCOC(=O)c1c(-c2cccc(F)c2)nc(CC)c(C(=O)SCC)c1CCC	Ki (Adenosine receptor A2a): 28.1 µM
6.84				CCOC(=O)c1c(-c2ccccc2)nc(C2CCC2)c(C(=O)SCC)c1CC	
5.56				CCOC(=O)c1c(C)nc(-c2ccccc2)c(C(=O)OCc2ccccc2)c1C#Cc1ccccc1	

pKi [1]	Ki (Adenosine receptor A1) [µM]	Ratio (Rattus norvegicus [2])	Ki (Adenosine receptor A3 [3]) [µM]	Structure (SMILES)	also measured
8.37	11.5	2700		CCSC(=O)c1c(CC)nc(-c2ccccc2)c(C(=O)OCCF)c1CC	Ratio (Rattus norvegicus [4]): 140; Ki (Adenosine receptor A2a): 7.33 µM; Ratio (Rattus norvegicus [5]): 19; Ki (Adenosine receptor A3 [6]): 0.6 µM
7.37				CCOC(=O)c1c(-c2ccccc2)nc(C)c(C(=O)SCC)c1CC	
5.58				CCSC(=O)c1c(C)nc(-c2ccccc2)c(C(=O)OCc2ccccc2)c1CC	
6.92				CCOC(=O)c1c(CC)nc(-c2ccccc2)c(C(=O)OCC)c1C	
5.62				CCOC(=O)c1c(C)nc(C2CCC2)c(C(=O)OCc2ccccc2)c1C#Cc1ccccc1	
		2.2	2.64	CCCOC(=O)c1c(-c2ccccc2)nc(CC)c(C(=O)SCC2COC(C)(C)O2)c1CCC (stereo unspecified)	inhibition [7]: < 10%
6.58	9.04	35	0.262	CCCOC(=O)c1c(-c2ccccc2)nc(CC)c(C(=O)SCC)c1CCO	Ki (Adenosine receptor A2a): 0.0103 µM
6.91	9.8	79	0.124	CCCOC(=O)c1c(-c2ccccc2)nc(CC)c(C(=O)SCC)c1CCSC(C)=O	inhibition [7]: 28%
6.77				CCCOC(=O)c1c(-c2ccccc2)nc(CC)c(C(=O)SCC)c1CCCO	
6.73				CCSC(=O)c1c(CC)nc(-c2ccccc2)c(C(=O)OCCO)c1CC	
5.35				CCOC(=O)c1c(C)nc(-c2ccccc2)c(C(=O)OCC)c1C	
6.96	16		0.109	CCCOC(=O)c1c(-c2ccccc2)nc(CCOCc2ccccc2)c(C(=O)SCC)c1CCC	
				CCNC(=O)c1c(C)nc(-c2ccccc2)c(C(=O)OCC)c1CC	inhibition [9]: < 10%; inhibition [8]: < 10%; inhibition [7]: < 10%
6.61	0.49	2	0.243	CCOC(=O)c1c(-c2ccccc2)nc(CC)c(C(=O)SCC)c1CCN1C(=O)c2ccccc2C1=O	Ki (Adenosine receptor A2a): 1.14 µM
7.46				CCCCc1nc(-c2ccccc2)c(C(=O)OCC)c(CC)c1C(=O)SCC	
5.89				CCOC(=O)c1c(-c2ccccc2)nc(CC)c(C(=O)O)c1CC	
5.7	5.79		1.99	CCOC(=O)c1c(-c2ccccc2)nc(CC)c2c1CCCNC2=O	Displacement [10]: < 10%
7.72	15.6		0.0189	CCCOC(=O)c1c(-c2ccccc2)nc(CC)c(C(=O)SCC)c1CCC	Ratio (Rattus norvegicus [4]): 6; Ki (Adenosine receptor A2a): 2.05 µM; Ratio (Rattus norvegicus [5]): 140
7.8				CCCSC(=O)c1c(CC)nc(-c2ccccc2)c(C(=O)OCC)c1CC	
7.77				CCOC(=O)c1c(-c2ccccc2)nc(CCOC)c(C(=O)SCC)c1CC	
7.26	8.22	150	0.0551	CCCOC(=O)c1c(-c2ccccc2)nc(CC)c(C(=O)SCCF)c1CCC	Ki (Adenosine receptor A2a): 24.8 µM
6.35	5.68	13	0.446	CCCc1c(C(=O)SCC)c(CC)nc(-c2ccccc2)c1C(=O)OCC(F)(F)C(F)(F)F	Ki (Adenosine receptor A2a): 14 µM
8.1				CCCOC(=O)c1c(-c2cccc(Cl)c2)nc(CC)c(C(=O)SCCC)c1CC	
